Values joined by “and” are separate entries in the source; they are usually repeats but may differ in a detail not shown here. Equal values may be shown once. Results filed as inconclusive are left out. Active and inactive are the calls of the source.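 The calls were made as follows: active = fitted dose curve passes 500% activation at or below the top valid tested dose; inconclusive = no clear call, values can overlap the other calls; inactive = the rest, opposite-direction activity included.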
Test system: U2OS HRE-luciferase reporter, luminescence
Experiment: activation of hypoxia-responsive element reporter – cell-based, U2OS, luminescence, dry powder, set 7, dose response (AID 493235)
Settings: not given
Outline: (§1)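 Test system: human U2OS osteosarcoma cells stably expressing 3×HRE-driven luciferase reporter; input: 6,000 cells per well; medium: DMEM without phenol red, with 10% fetal bovine serum; compound: 8 concentrations, 3-fold steps; schedule: 24 h pre-culture, 24 h compound treatment, 37 °C; technique: luminescence with Steady-Glo luciferase reagent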

Question: Which AC500 does the source give for `CC(Nc1nc(-c2ccccn2)nnc1-c1ccccc1)c1ccccc1` (stereo unspecified) here?
Answer: The AC500 was 2.97 µM.

Question: For `c1ccc(-c2nnc(-c3ccccn3)nc2NCCc2ccccn2)cc1`, which AC500 is on record?
Answer: Its AC500 is 10.3 µM.

Question: For `c1ccc(CNc2nc(-c3ccccn3)nnc2-c2ccccc2)cc1`, which AC500 is on record?
Answer: Its AC500 is 5.52 µM.

Question: For `c1ccc(-c2nnc(-c3ccccn3)nc2N2CCC(c3ccccc3)C2)cc1` (stereo unspecified), which AC500 is on record?
Answer: Its AC500 is 1.72 µM.

Question: For `c1ccc(CCNc2nc(-c3ccccn3)nnc2-c2ccccc2)cc1`, which AC500 is on record?
Answer: The AC500 was 2.81 µM.

Question: For `Clc1cccc(CNc2nc(-c3ccccn3)nnc2-c2ccccc2)c1`, which AC500 is on record?
Answer: The AC500 was 1.84 µM.

Question: For `c1ccc(-c2nnc(-c3ccccn3)nc2Nc2nc3ccccc3s2)cc1`, which AC500 is on record?
Answer: Its AC500 is 5.89 µM.

Question: For `c1ccc(-c2cnc(Nc3nc(-c4ccccn4)nnc3-c3ccccc3)s2)cc1`, which AC500 is on record?
Answer: Its AC500 is 6.49 µM.

Question: Which AC500 does the source give for `COc1cccc(CNc2nc(-c3ccccn3)nnc2-c2ccccc2)c1` here?
Answer: The AC500 was 2.07 µM.

Question: With `O=C(NCCN1CCOCC1)c1cc(-c2ccccc2)on1` as the molecule, how does the AC500 read?
Answer: Its AC500 is 14.2 µM.

Question: For `Cc1cccc(CNc2nc(-c3ccccn3)nnc2-c2ccccc2)c1`, which AC500 is on record?
Answer: The AC500 was 4.08 µM.

Question: For `c1ccc(-c2nnc(-c3ccccn3)nc2NCc2ccccn2)cc1`, which AC500 is on record?
Answer: The AC500 was 20.5 µM.

Question: For `Cc1ccc(CNc2nc(-c3ccccn3)nnc2-c2ccccc2)cc1`, which AC500 is on record?
Answer: Its AC500 is 4.35 µM.

Question: For `c1ccc(-c2nnc(-c3ccccn3)nc2NCCN2CCOCC2)cc1`, which AC500 is on record?
Answer: Its AC500 is 9.37 µM.

Question: With `c1ccc(-c2ccc(CNc3nc(-c4ccccn4)nnc3-c3ccccc3)cc2)cc1` as the molecule, how does the AC500 read?
Answer: Its AC500 is 0.71 µM.

Question: Which AC500 does the source give for `c1ccc(-c2nnc(-c3ccccn3)nc2NCC2CCOCC2)cc1` here?
Answer: Its AC500 is 14.2 µM.

Question: With `Oc1ccc(CN2CCC3CCCCC3C2)c2cccnc12` (stereo unspecified) as the molecule, how does the AC500 read?
Answer: Its AC500 is 11.1 µM.

Question: With `CC(C)(C)CCNc1nc(-c2ccccn2)nnc1-c1ccccc1` as the molecule, how does the AC500 read?
Answer: Its AC500 is 2.2 µM and 1.47 µM.

Question: For `CC(C)(C)CCNC(=O)c1cc(-c2ccccc2)on1`, which AC500 is on record?
Answer: Its AC500 is 35.8 µM.

Question: Which AC500 does the source give for `C[C@@H](Nc1nc(-c2ccccn2)nnc1-c1ccccc1)C1CCCCC1` here?
Answer: Its AC500 is 4.02 µM.

Question: With `Cc1ccc(CNc2nc(-c3ccccn3)nnc2-c2ccccc2)cc1C` as the molecule, how does the AC500 read?
Answer: The AC500 was 1.31 µM.

Question: Which AC500 does the source give for `c1ccc(-c2cccc(CNc3nc(-c4ccccn4)nnc3-c3ccccc3)c2)cc1` here?
Answer: Its AC500 is 3.39 µM.

Question: Which AC500 does the source give for `COc1ccc(CNc2nc(-c3ccccn3)nnc2-c2ccccc2)cc1` here?
Answer: The AC500 was 2.59 µM.

Question: With `c1ccc(-c2nnc(-c3ccccn3)nc2NCC2CCCCC2)cc1` as the molecule, how does the AC500 read?
Answer: Its AC500 is 2.17 µM.

Question: With `c1ccc(-c2nnc(Nc3nc(-c4ccccn4)nnc3-c3ccccc3)s2)cc1` as the molecule, how does the AC500 read?
Answer: The AC500 was 2.99 µM.

Question: With `Cc1cccc(Nc2nc(-c3ccccn3)nnc2-c2ccccc2)n1` as the molecule, how does the AC500 read?
Answer: Its AC500 is 10.7 µM.

Question: For `C[C@@H](Nc1nc(-c2ccccn2)nnc1-c1ccccc1)c1ccccc1`, which AC500 is on record?
Answer: The AC500 was 3.92 µM.

Question: With `CC(C)(C)c1ccc(CNc2nc(-c3ccccn3)nnc2-c2ccccc2)cc1` as the molecule, how does the AC500 read?
Answer: Its AC500 is 1.33 µM.

Question: With `c1ccc(-c2nnc(-c3ccccn3)nc2NCCCN2CCOCC2)cc1` as the molecule, how does the AC500 read?
Answer: The AC500 was 10.2 µM.

Question: Which AC500 does the source give for `COc1ccccc1N1CCN(Cc2ccc(O)c3ncccc23)CC1` here?
Answer: The AC500 was 26.5 µM.

Question: For `C[C@H](Nc1nc(-c2ccccn2)nnc1-c1ccccc1)C1CCCCC1`, which AC500 is on record?
Answer: The AC500 was 2.99 µM.

Question: With `CN(C)c1nc(-c2ccccn2)nnc1-c1ccccc1` as the molecule, how does the AC500 read?
Answer: Its AC500 is 14.2 µM.

Question: With `Cc1ccccc1CNc1nc(-c2ccccn2)nnc1-c1ccccc1` as the molecule, how does the AC500 read?
Answer: The AC500 was 2.82 µM.

Question: For `c1ccc(-c2nnc(-c3ccccn3)nc2N2CCC(C3CCCCC3)C2)cc1` (stereo unspecified), which AC500 is on record?
Answer: Its AC500 is 4.37 µM.

Question: Which AC500 does the source give for `CCCCNC(=O)c1cc(-c2ccccc2)on1` here?
Answer: Its AC500 is 9.47 µM.

Question: With `Oc1ccc(CN2CCC(Cc3ccccc3)CC2)c2cccnc12` as the molecule, how does the AC500 read?
Answer: Its AC500 is 20.1 µM.

Question: Which AC500 does the source give for `C=CCNc1nc(-c2ccccn2)nnc1-c1ccccc1` here?
Answer: Its AC500 is 9.45 µM.

Question: Which AC500 does the source give for `c1ccc(-c2nnc(-c3ccccn3)nc2Nc2cnc3ccccc3n2)cc1` here?
Answer: Its AC500 is 6.2 µM.

Question: Which AC500 does the source give for `O=C(NCC1CC1)c1cc(-c2ccccc2)on1` here?
Answer: Its AC500 is 10 µM.

Question: Which AC500 does the source give for `c1ccc(-c2nnc(-c3ccccn3)nc2N2CCN(c3ccncc3)CC2)cc1` here?
Answer: Its AC500 is 9.6 µM.

Question: With `O=C(NCCCCO)c1cc(-c2ccccc2)on1` as the molecule, how does the AC500 read?
Answer: Its AC500 is 2.82 µM.

Question: With `c1ccc(-c2csc(Nc3nc(-c4ccccn4)nnc3-c3ccccc3)n2)cc1` as the molecule, how does the AC500 read?
Answer: Its AC500 is 2.01 µM.

Question: Which AC500 does the source give for `OCCCNc1nc(-c2ccccn2)nnc1-c1ccccc1` here?
Answer: The AC500 was 16.8 µM.

Question: Which AC500 does the source give for `Cc1ccc(Nc2nc(-c3ccccn3)nnc2-c2ccccc2)cn1` here?
Answer: The AC500 was 11.2 µM.

Question: With `c1ccc(-c2nnc(-c3ccccn3)nc2NCc2cccnc2)cc1` as the molecule, how does the AC500 read?
Answer: Its AC500 is 15.3 µM.

Question: Which AC500 does the source give for `O=C(NCCCn1ccnc1)c1cc(-c2ccccc2)on1` here?
Answer: Its AC500 is 5.75 µM.

Question: With `OCC1CCN(c2nc(-c3ccccn3)nnc2-c2ccccc2)CC1` as the molecule, how does the AC500 read?
Answer: The AC500 was 21.7 µM.

Question: For `CN1CCN(c2nc(-c3ccccn3)nnc2-c2ccccc2)CC1`, which AC500 is on record?
Answer: Its AC500 is 12.1 µM.

Question: With `Oc1ccc(CN2CCc3ccccc3C2)c2cccnc12` as the molecule, how does the AC500 read?
Answer: Its AC500 is 3.21 µM.

Question: With `c1ccc(-c2nnc(-c3ccccn3)nc2NCC2CC2)cc1` as the molecule, how does the AC500 read?
Answer: Its AC500 is 8.75 µM.

Question: For `Cn1c(-c2ccccc2)cnc1Nc1nc(-c2ccccn2)nnc1-c1ccccc1`, which AC500 is on record?
Answer: Its AC500 is 9.16 µM.

Question: Which AC500 does the source give for `c1ccc(-c2nnc(-c3ccccn3)nc2N2CCC(N3CCOCC3)CC2)cc1` here?
Answer: The AC500 was 4.84 µM.

Question: For `O=C(NCCCN1CCOCC1)c1cc(-c2ccccc2)on1`, which AC500 is on record?
Answer: Its AC500 is 11.3 µM.

Question: For `Oc1ccc(CNC2Cc3ccccc3C2)c2cccnc12`, which AC500 is on record?
Answer: Its AC500 is 28.6 µM.

Test system: not listed separately
Experiment: as above
Settings: U2OS HRE-luciferase reporter, luminescence; at 38 µM (top of the series)
Outline: as §1

Question: With `N#CC1(c2ccccc2)CCN(Cc2ccc(O)c3ncccc23)CC1` as the molecule, how does the activation read?
Answer: Its activation is 368% (inactive).

Question: Which activation does the source give for `Cc1ccccc1CNC(=O)c1cc(-c2ccccc2)on1` here?
Answer: Its activation is 22.9% (inactive).

Question: Which activation does the source give for `O=C(Nc1nc(-c2ccccc2)cs1)c1cc(-c2ccccc2)on1` here?
Answer: Its activation is -17.1% (inactive).

Question: For `O=C(NCc1ccccc1)c1cc(-c2ccccc2)on1`, which activation is on record?
Answer: The activation was 50.8% (inactive).

Question: With `O=C(Nc1nnc(-c2ccccc2)s1)c1cc(-c2ccccc2)on1` as the molecule, how does the activation read?
Answer: The activation was -7.41% (inactive).

Question: For `CC(C)(C)OC(=O)N1CCN(Cc2ccc(O)c3ncccc23)CC1`, which activation is on record?
Answer: Its activation is 271% (inactive).

Question: Which activation does the source give for `O=C(Nc1ncc2ccccc2n1)c1cc(-c2ccccc2)on1` here?
Answer: Its activation is 104% (inactive).

Question: With `O=C(c1cc(-c2ccccc2)on1)N1CCC(N2CCOCC2)CC1` as the molecule, how does the activation read?
Answer: Its activation is 8.48% (inactive).

Question: For `O=C(Nc1cnc2ccccc2c1)c1cc(-c2ccccc2)on1`, which activation is on record?
Answer: Its activation is 28.8% (inactive).

Question: Which activation does the source give for `O=C(Nc1ccc2ccccc2n1)c1cc(-c2ccccc2)on1` here?
Answer: The activation was 12.3% (inactive).

Question: Which activation does the source give for `Cn1c(-c2ccccc2)cnc1NC(=O)c1cc(-c2ccccc2)on1` here?
Answer: Its activation is 9.12% (inactive).

Question: For `O=C(NCCCO)c1cc(-c2ccccc2)on1`, which activation is on record?
Answer: The activation was 400% (inactive).

Question: With `Cc1ccc(NC(=O)c2cc(-c3ccccc3)on2)cn1` as the molecule, how does the activation read?
Answer: The activation was -7.72% (inactive).

Question: Which activation does the source give for `O=C(Nc1nc2ccccc2s1)c1cc(-c2ccccc2)on1` here?
Answer: The activation was 4.65% (inactive).

Question: Which activation does the source give for `CN1CCN(C(=O)c2cc(-c3ccccc3)on2)CC1` here?
Answer: The activation was 2.48% (inactive).

Question: For `Cc1cccc(NC(=O)c2cc(-c3ccccc3)on2)n1`, which activation is on record?
Answer: The activation was 29.2% (inactive).

Question: For `OCC1CCN(Cc2ccc(O)c3ncccc23)CC1`, which activation is on record?
Answer: The activation was 480% (inactive).

Question: For `Cc1cccc(CNC(=O)c2cc(-c3ccccc3)on2)c1`, which activation is on record?
Answer: The activation was 1.59% (inactive).

Question: For `O=C(Nc1cn2ccccc2n1)c1cc(-c2ccccc2)on1`, which activation is on record?
Answer: The activation was 31.3% (inactive).

Question: With `O=C(c1cc(-c2ccccc2)on1)N1CCC(N2CCCC2)CC1` as the molecule, how does the activation read?
Answer: Its activation is 5.02% (inactive).

Question: With `O=C(NC1CCc2ccccc2C1)c1cc(-c2ccccc2)on1` (stereo unspecified) as the molecule, how does the activation read?
Answer: The activation was 5.28% (inactive).

Question: For `Cn1c(NC(=O)c2cc(-c3ccccc3)on2)nc2ccccc21`, which activation is on record?
Answer: The activation was -0.753% (inactive).

Question: With `O=C(Nc1ncc(-c2ccccc2)o1)c1cc(-c2ccccc2)on1` as the molecule, how does the activation read?
Answer: Its activation is 14.8% (inactive).

Question: For `O=C(c1cc(-c2ccccc2)on1)N1CCN(c2ccncc2)CC1`, which activation is on record?
Answer: The activation was -14.8% (inactive).

Question: Which activation does the source give for `CC1CN(Cc2ccc(O)c3ncccc23)CC(C)O1` (stereo unspecified) here?
Answer: The activation was 95.7% (inactive).

Question: For `Oc1ccc(CN2CCc3ccccc3C2)c2cccnc12`, which activation is on record?
Answer: The activation was 263% (inactive).

Question: Which activation does the source give for `CN(C)CCNC(=O)c1cc(-c2ccccc2)on1` here?
Answer: Its activation is 29.6% (inactive).

From PubChem BioAssay AID493235 (Broad Institute, 2011)
